Laboratory results taken from ChEMBL document CHEMBL3585293, “Design, antiviral and cytostatic properties of isoxazolidine-containing amonafide analogues” (Bioorg Med Chem, 2015).
The source made the active and inactive calls. No cut-off for these calls is given here.

What follows are compounds tested on Influenza A virus (assay: Antiviral activity against Influenza A virus (A/PR/8/34(H1N1)) infected in MDCK cells assessed as reduction of virus-induced cytopathogenicity). Conditions: A/Puerto Rico/8/1934(H1N1).
Format: functional, organism-based
Procedure, shortened: (§1)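 MDCK cells, grown confluent in 96-well plates, were infected with influenza A/PR/8 (H1N1), A/HK/7/87 (H3N2) or B/HK/5/72 at 100 CCID50 or 20 PFU and exposed to varying compound concentrations. Cytopathic effect was recorded when it reached completion in untreated virus controls. EC50 is the concentration that halves virus-induced cytopathicity.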

| Compound | Activity |
| --- | --- |
| CCOP(=O)(OCC)[C@@H]1C[C@H](CN2C(=O)c3cccc4cc(NC(C)=O)cc(c34)C2=O)ON1C (relative stereo) | inactive |
| CCOP(=O)(OCC)[C@@H]1C[C@@H](CN2C(=O)c3cccc4cc(NC(C)=O)cc(c34)C2=O)ON1C (relative stereo) | inactive |
| CCOP(=O)(OCC)[C@@H]1C[C@H](CN2C(=O)c3cccc4cc([N+](=O)[O-])cc(c34)C2=O)ON1C (relative stereo) | inactive |
| CCOP(=O)(OCC)[C@@H]1C[C@H](CN2C(=O)c3cccc4cccc(c34)C2=O)ON1C (relative stereo) | inactive |
| CCOP(=O)(OCC)[C@@H]1C[C@@H](CN2C(=O)c3cccc4cc(N)cc(c34)C2=O)ON1C (relative stereo) | inactive |

These compounds were tested on Vesicular stomatitis virus (assay: Antiviral activity against Vesicular stomatitis virus infected in human HeLa cells assessed as reduction of virus-induced cytopathogenicity). Conditions: not given.
Format: functional, organism-based
Procedure, shortened: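 Confluent Vero (Coxsackie B4) or HeLa (vesicular stomatitis virus) monolayers in 96-well plates were inoculated with 100 CCID50 virus or 20 PFU and incubated with varying compound concentrations. Cytopathicity was scored once complete in untreated infected controls. […] Two separate experiments were run.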

| Compound | Activity |
| --- | --- |
| CCOP(=O)(OCC)[C@@H]1C[C@H](CN2C(=O)c3cccc4cc(NC(C)=O)cc(c34)C2=O)ON1C (relative stereo) | inactive |
| CCOP(=O)(OCC)[C@@H]1C[C@@H](CN2C(=O)c3cccc4cc(NC(C)=O)cc(c34)C2=O)ON1C (relative stereo) | inactive |
| CCOP(=O)(OCC)[C@@H]1C[C@H](CN2C(=O)c3cccc4cc([N+](=O)[O-])cc(c34)C2=O)ON1C (relative stereo) | inactive |
| CCOP(=O)(OCC)[C@@H]1C[C@H](CN2C(=O)c3cccc4cccc(c34)C2=O)ON1C (relative stereo) | inactive |
| CCOP(=O)(OCC)[C@@H]1C[C@@H](CN2C(=O)c3cccc4cc(N)cc(c34)C2=O)ON1C (relative stereo) | inactive |

Each compound was assayed on Sindbis virus (assay: Antiviral activity against Sindbis virus infected in African green monkey Vero cells assessed as reduction of virus-induced cytopathogenicity). Conditions: not given.
Format: functional, organism-based
Procedure, shortened: (§2)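 Confluent monolayers were infected with 100 CCID50 of virus (1 CCID50 infects 50% of cultures) or 20 PFU. The cultures were then incubated with varying test compound concentrations. Cytopathicity was scored once it was complete in untreated infected controls.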

| Compound | Activity |
| --- | --- |
| CCOP(=O)(OCC)[C@@H]1C[C@H](CN2C(=O)c3cccc4cc(NC(C)=O)cc(c34)C2=O)ON1C (relative stereo) | inactive |
| CCOP(=O)(OCC)[C@@H]1C[C@@H](CN2C(=O)c3cccc4cc(NC(C)=O)cc(c34)C2=O)ON1C (relative stereo) | inactive |
| CCOP(=O)(OCC)[C@@H]1C[C@H](CN2C(=O)c3cccc4cc([N+](=O)[O-])cc(c34)C2=O)ON1C (relative stereo) | inactive |
| CCOP(=O)(OCC)[C@@H]1C[C@H](CN2C(=O)c3cccc4cccc(c34)C2=O)ON1C (relative stereo) | inactive |
| CCOP(=O)(OCC)[C@@H]1C[C@@H](CN2C(=O)c3cccc4cc(N)cc(c34)C2=O)ON1C (relative stereo) | inactive |

The compounds below were run on Influenza A virus H3N2 (assay: Antiviral activity against Influenza A virus H3N2 infected in MDCK cells assessed as reduction of virus-induced cytopathogenicity). Conditions: not given.
Format: functional, organism-based
Procedure, shortened: as §1

| Compound | Activity |
| --- | --- |
| CCOP(=O)(OCC)[C@@H]1C[C@H](CN2C(=O)c3cccc4cc(NC(C)=O)cc(c34)C2=O)ON1C (relative stereo) | inactive |
| CCOP(=O)(OCC)[C@@H]1C[C@@H](CN2C(=O)c3cccc4cc(NC(C)=O)cc(c34)C2=O)ON1C (relative stereo) | inactive |
| CCOP(=O)(OCC)[C@@H]1C[C@H](CN2C(=O)c3cccc4cc([N+](=O)[O-])cc(c34)C2=O)ON1C (relative stereo) | inactive |
| CCOP(=O)(OCC)[C@@H]1C[C@H](CN2C(=O)c3cccc4cccc(c34)C2=O)ON1C (relative stereo) | inactive |
| CCOP(=O)(OCC)[C@@H]1C[C@@H](CN2C(=O)c3cccc4cc(N)cc(c34)C2=O)ON1C (relative stereo) | inactive |

These compounds were tested on Human respirovirus 3 (assay: Antiviral activity against Parainfluenza virus 3 infected in African green monkey Vero cells assessed as reduction of virus-induced cytopathogenicity). Conditions: not given.
Format: functional, organism-based
Procedure, shortened: as §2

| Compound | Activity |
| --- | --- |
| CCOP(=O)(OCC)[C@@H]1C[C@H](CN2C(=O)c3cccc4cc(NC(C)=O)cc(c34)C2=O)ON1C (relative stereo) | inactive |
| CCOP(=O)(OCC)[C@@H]1C[C@@H](CN2C(=O)c3cccc4cc(NC(C)=O)cc(c34)C2=O)ON1C (relative stereo) | inactive |
| CCOP(=O)(OCC)[C@@H]1C[C@H](CN2C(=O)c3cccc4cc([N+](=O)[O-])cc(c34)C2=O)ON1C (relative stereo) | inactive |
| CCOP(=O)(OCC)[C@@H]1C[C@H](CN2C(=O)c3cccc4cccc(c34)C2=O)ON1C (relative stereo) | inactive |
| CCOP(=O)(OCC)[C@@H]1C[C@@H](CN2C(=O)c3cccc4cc(N)cc(c34)C2=O)ON1C (relative stereo) | inactive |

The compounds below were run on Felid alphaherpesvirus 1 (assay: Antiviral activity against Feline herpesvirus infected in CRFK cells assessed as reduction of virus-induced cytopathogenicity). Conditions: not given.
Format: functional, organism-based
Procedure, shortened: as §2

| Compound | Activity |
| --- | --- |
| CCOP(=O)(OCC)[C@@H]1C[C@H](CN2C(=O)c3cccc4cc(NC(C)=O)cc(c34)C2=O)ON1C (relative stereo) | inactive |
| CCOP(=O)(OCC)[C@@H]1C[C@@H](CN2C(=O)c3cccc4cc(NC(C)=O)cc(c34)C2=O)ON1C (relative stereo) | inactive |
| CCOP(=O)(OCC)[C@@H]1C[C@H](CN2C(=O)c3cccc4cc([N+](=O)[O-])cc(c34)C2=O)ON1C (relative stereo) | inactive |
| CCOP(=O)(OCC)[C@@H]1C[C@H](CN2C(=O)c3cccc4cccc(c34)C2=O)ON1C (relative stereo) | inactive |
| CCOP(=O)(OCC)[C@@H]1C[C@@H](CN2C(=O)c3cccc4cc(N)cc(c34)C2=O)ON1C (relative stereo) | inactive |

These compounds were tested on Reovirus sp. (assay: Antiviral activity against Reovirus infected in African green monkey Vero cells assessed as reduction of virus-induced cytopathogenicity). Conditions: not given.
Format: functional, organism-based
Procedure, shortened: as §2

| Compound | Activity |
| --- | --- |
| CCOP(=O)(OCC)[C@@H]1C[C@H](CN2C(=O)c3cccc4cc(NC(C)=O)cc(c34)C2=O)ON1C (relative stereo) | inactive |
| CCOP(=O)(OCC)[C@@H]1C[C@@H](CN2C(=O)c3cccc4cc(NC(C)=O)cc(c34)C2=O)ON1C (relative stereo) | inactive |
| CCOP(=O)(OCC)[C@@H]1C[C@H](CN2C(=O)c3cccc4cc([N+](=O)[O-])cc(c34)C2=O)ON1C (relative stereo) | inactive |
| CCOP(=O)(OCC)[C@@H]1C[C@H](CN2C(=O)c3cccc4cccc(c34)C2=O)ON1C (relative stereo) | inactive |
| CCOP(=O)(OCC)[C@@H]1C[C@@H](CN2C(=O)c3cccc4cc(N)cc(c34)C2=O)ON1C (relative stereo) | inactive |

The compounds below were run on Feline coronavirus (assay: Antiviral activity against Feline coronavirus infected in CRFK cells assessed as reduction of virus-induced cytopathogenicity). Conditions: not given.
Format: functional, organism-based
Procedure, shortened: as §2

| Compound | Activity |
| --- | --- |
| CCOP(=O)(OCC)[C@@H]1C[C@H](CN2C(=O)c3cccc4cc(NC(C)=O)cc(c34)C2=O)ON1C (relative stereo) | inactive |
| CCOP(=O)(OCC)[C@@H]1C[C@@H](CN2C(=O)c3cccc4cc(NC(C)=O)cc(c34)C2=O)ON1C (relative stereo) | inactive |
| CCOP(=O)(OCC)[C@@H]1C[C@H](CN2C(=O)c3cccc4cc([N+](=O)[O-])cc(c34)C2=O)ON1C (relative stereo) | inactive |
| CCOP(=O)(OCC)[C@@H]1C[C@H](CN2C(=O)c3cccc4cccc(c34)C2=O)ON1C (relative stereo) | inactive |
| CCOP(=O)(OCC)[C@@H]1C[C@@H](CN2C(=O)c3cccc4cc(N)cc(c34)C2=O)ON1C (relative stereo) | inactive |

What follows are compounds tested on Influenza B virus (assay: Antiviral activity against Influenza B virus (B/HK/5/72) infected in MDCK cells assessed as reduction of virus-induced cytopathogenicity). Conditions: B/Hong Kong/05/1972.
Format: functional, cell-based
Procedure, shortened: as §1

| Compound | Activity |
| --- | --- |
| CCOP(=O)(OCC)[C@@H]1C[C@H](CN2C(=O)c3cccc4cc(NC(C)=O)cc(c34)C2=O)ON1C (relative stereo) | inactive |
| CCOP(=O)(OCC)[C@@H]1C[C@@H](CN2C(=O)c3cccc4cc(NC(C)=O)cc(c34)C2=O)ON1C (relative stereo) | inactive |
| CCOP(=O)(OCC)[C@@H]1C[C@H](CN2C(=O)c3cccc4cc([N+](=O)[O-])cc(c34)C2=O)ON1C (relative stereo) | inactive |
| CCOP(=O)(OCC)[C@@H]1C[C@H](CN2C(=O)c3cccc4cccc(c34)C2=O)ON1C (relative stereo) | inactive |
| CCOP(=O)(OCC)[C@@H]1C[C@@H](CN2C(=O)c3cccc4cc(N)cc(c34)C2=O)ON1C (relative stereo) | inactive |

The compounds below were run on Human adenovirus 2 (assay: Antiviral activity against Human adenovirus 2 infected in HEL cells assessed as reduction of virus-induced cytopathogenicity). Conditions: not given.
Format: functional, organism-based
Procedure, shortened: as §2

| Compound | Activity |
| --- | --- |
| CCOP(=O)(OCC)[C@@H]1C[C@H](CN2C(=O)c3cccc4cc(NC(C)=O)cc(c34)C2=O)ON1C (relative stereo) | inactive |
| CCOP(=O)(OCC)[C@@H]1C[C@@H](CN2C(=O)c3cccc4cc(NC(C)=O)cc(c34)C2=O)ON1C (relative stereo) | inactive |
| CCOP(=O)(OCC)[C@@H]1C[C@H](CN2C(=O)c3cccc4cc([N+](=O)[O-])cc(c34)C2=O)ON1C (relative stereo) | inactive |
| CCOP(=O)(OCC)[C@@H]1C[C@H](CN2C(=O)c3cccc4cccc(c34)C2=O)ON1C (relative stereo) | inactive |
| CCOP(=O)(OCC)[C@@H]1C[C@@H](CN2C(=O)c3cccc4cc(N)cc(c34)C2=O)ON1C (relative stereo) | inactive |

Each compound was assayed on Respiratory syncytial virus (assay: Antiviral activity against Respiratory syncytial virus infected in human Hela cells assessed as reduction of virus-induced cytopathogenicity). Conditions: not given.
Format: functional, organism-based
Procedure, shortened: as §2

| Compound | Activity |
| --- | --- |
| CCOP(=O)(OCC)[C@@H]1C[C@H](CN2C(=O)c3cccc4cc(NC(C)=O)cc(c34)C2=O)ON1C (relative stereo) | inactive |
| CCOP(=O)(OCC)[C@@H]1C[C@@H](CN2C(=O)c3cccc4cc(NC(C)=O)cc(c34)C2=O)ON1C (relative stereo) | inactive |
| CCOP(=O)(OCC)[C@@H]1C[C@H](CN2C(=O)c3cccc4cc([N+](=O)[O-])cc(c34)C2=O)ON1C (relative stereo) | inactive |
| CCOP(=O)(OCC)[C@@H]1C[C@H](CN2C(=O)c3cccc4cccc(c34)C2=O)ON1C (relative stereo) | inactive |
| CCOP(=O)(OCC)[C@@H]1C[C@@H](CN2C(=O)c3cccc4cc(N)cc(c34)C2=O)ON1C (relative stereo) | inactive |
